Test [1] concerns the target T1, Glucocorticoid receptor (Homo sapiens, UniProt P04150).
T1 sequence (P04150 whole entry): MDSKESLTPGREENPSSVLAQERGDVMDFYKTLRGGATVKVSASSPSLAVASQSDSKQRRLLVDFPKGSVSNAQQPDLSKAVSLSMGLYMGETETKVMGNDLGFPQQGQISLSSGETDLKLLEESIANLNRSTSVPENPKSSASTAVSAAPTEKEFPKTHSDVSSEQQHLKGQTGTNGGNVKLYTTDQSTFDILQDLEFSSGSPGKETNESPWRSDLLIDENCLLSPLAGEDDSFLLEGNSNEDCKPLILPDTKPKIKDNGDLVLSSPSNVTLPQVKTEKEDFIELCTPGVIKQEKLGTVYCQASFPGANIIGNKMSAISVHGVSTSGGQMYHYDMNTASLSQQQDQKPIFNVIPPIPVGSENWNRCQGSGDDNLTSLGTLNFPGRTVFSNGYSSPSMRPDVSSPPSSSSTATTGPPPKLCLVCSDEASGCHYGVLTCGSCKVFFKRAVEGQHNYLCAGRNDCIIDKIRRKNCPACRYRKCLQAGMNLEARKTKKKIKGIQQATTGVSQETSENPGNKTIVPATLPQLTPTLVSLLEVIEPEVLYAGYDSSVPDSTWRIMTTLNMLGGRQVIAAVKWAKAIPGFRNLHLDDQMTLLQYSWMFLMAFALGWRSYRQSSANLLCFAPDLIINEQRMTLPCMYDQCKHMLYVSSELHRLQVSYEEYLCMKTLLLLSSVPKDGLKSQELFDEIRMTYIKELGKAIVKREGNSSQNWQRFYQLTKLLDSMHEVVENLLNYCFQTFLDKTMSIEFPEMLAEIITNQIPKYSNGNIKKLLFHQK
Briefly: Transactivation activity at GR-alpha in human NP1 Hela cells assessed as induction of GAL4-DBD after 20 hrs by luciferase reporter gene assay. It is filed as cell-based. A general note: A reporter such as luciferase makes a cellular process visible.

Test [2] deals with T1, Glucocorticoid receptor. Briefly: Transactivation activity at glucocorticoid receptor alpha human 13D3/Huh7 cells assessed as induction of TAT activity after 4 hrs by spectrophotometry. It counts as cell-based, Huh-7.
Test [3] has as its target T1, Glucocorticoid receptor. Briefly: Transactivation activity at GR-alpha in human NP1 Hela cells assessed as inhibition of GAL4-DBD after 20 hrs by luciferase reporter gene assay. It is filed as cell-based.
Test [4] addresses T1, Glucocorticoid receptor. Briefly: Transrepression activity at glucocorticoid receptor alpha in phorbol myristate acetate-stimulated human A549 cells assessed as inhibition of AP1 response element by luciferase reporter gene assay. It counts as cell-based.
Test [5] has as its target T1, Glucocorticoid receptor. Briefly: Displacement of GS-red from glucocorticoid receptor by fluorescence polarization assay. In general terms: Fluorescence polarisation rises when a labelled molecule tumbles more slowly, as on binding a larger partner.
Test [6] addresses T1, Glucocorticoid receptor. Briefly: Transrepression activity at glucocorticoid receptor alpha in IL-1beta-stimulated human A549 cells assessed as inhibition of NFkappaB-dependent E-selectin transcription by luciferase reporter gene assay. It is filed as cell-based.
The subject of test [7] is Blood. Briefly: Antiinflammatory activity in human whole blood assessed as inhibition of LPS-induced TNFalpha production after overnight incubation by ELISA. It counts as functional, tissue-based. The method, boiled down:
(§1)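 Whole blood from two donors per experiment was collected into ACD-A. Compounds were added and the blood was incubated about 20 h at 37 °C under 5% CO2. Blood was then stimulated for 5 h with LPS (final 100 ng/mL, for TNFα) or IL-1β (final 10 ng/mL, for IL-8). Plasma TNFα or IL-8 was measured by ELISA. Efficacy was expressed as % of dexamethasone, and values are means of at least two experiments.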
(ELISA stands for enzyme-linked immunosorbent assay.)

Test [8] concerns Blood. Briefly: Antiinflammatory activity in human whole blood assessed as inhibition of LPS-induced TNFalpha production after overnight incubation by ELISA relative to Dexamethasone. It counts as functional. Summed up:
as §1

Test [9] has as its system Blood. Briefly: Antiinflammatory activity in human whole blood assessed as inhibition of IL-1beta-induced IL-8 production after overnight incubation by ELISA. It is filed as functional, tissue-based. The method, boiled down: as §1

This is an account of results in ChEMBL document CHEMBL1909630, “Azaxanthene based selective glucocorticoid receptor modulators: design, synthesis, and pharmacological evaluation of (S)-4-(5-(1-((1,3,4-thiadiazol-2-yl)amino)-2-methyl-1-oxopropan-2-yl)-5H-chromeno[2,3-b]pyridin-2-yl)-2-fluoro-N,N-dimethylbenzamide (BMS-776532) and its methylene homologue …” (J Med Chem, 2011).

What is called EC50 is the midpoint of the concentration-response curve. Take `CC(C)(C(=O)Nc1nncs1)[C@H]1c2ccccc2Oc2nc(-c3ccccc3)ccc21`: the EC50 in test [1] is over 10000 nM; in test [2] it was over 5000 nM; in test [3], 187 nM; in [4], over 1500 nM.

A word on the Ki: it is a dissociation constant, usually derived from enzyme kinetics or from competition with a known ligand. `Cc1cccc(-c2ccc3c(n2)Oc2ccccc2[C@@H]3C(C)(C)C(=O)Nc2nncs2)c1`: the EC50 was over 10000 nM in test [1]; over 5000 nM in test [2]; 1560 nM in test [3]; over 5000 nM in [6]; 654 nM in test [4]. Also, affinity in test [5] was put at a Ki of 24 nM.

Turning to `CC(C)(C(=O)Nc1nncs1)[C@H]1c2ccccc2Oc2nc(-c3ccc(C(=O)N4CCOCC4)cc3)ccc21`, the EC50 in test [1] was determined as 39.2 nM; in [3], 28.6 nM; in [6], 6.3 nM; in test [4], 12.4 nM. Besides, the affinity in test [5] corresponds to a Ki of 2.6 nM.

`CC(C)(C(=O)Nc1nncs1)[C@H]1c2ccccc2Oc2nc(-c3ccc(C(=O)N4CCCCC4)cc3)ccc21`: the EC50 in test [1] is 273 nM; in [2], over 5000 nM; in test [3] it was 167 nM; in test [6], 28.6 nM; in [4], 15.7 nM. In [5], this compound registered a Ki of 1.3 nM.

As to `CC(=O)c1ccc(-c2ccc3c(n2)Oc2ccccc2[C@@H]3C(C)(C)C(=O)Nc2nncs2)cc1F`, the EC50 in test [1] was over 10000 nM; in [2], over 5000 nM; in [3] it was 134 nM; in [4] it was 42 nM. Besides, in [5], the Ki was 6 nM.

For `CN(C)C(=O)c1cnc(-c2ccc3c(c2)Oc2ccccc2C3C(C)(C)C(=O)Nc2nncs2)nc1` (racemic), the EC50 in test [1] stood at 596 nM; in [3], 592 nM; in test [4], 183 nM. Further, affinity in [5] was put at a Ki of 4.2 nM.

Consider `CCN(C)C(=O)c1ccc(-c2ccc3c(n2)Oc2ccccc2[C@H]3C(C)(C)C(=O)Nc2nncs2)cc1`, for which the half-maximal effective concentration (EC50) amounted to 32.4 nM in test [1]; 740 nM in test [2]; 78.5 nM in test [7]; 36.7 nM in [3]; 7.8 nM in test [6]; 17.4 nM in test [4]. The same compound gave a Ki in test [5] of 0.67 nM. Besides, the Imax in test [8] is given as 100%.

Turning to `CC(C)(C(=O)Nc1nncs1)[C@H]1c2ccccc2Oc2nc(-c3ccc(C(N)=O)cc3)ccc21`, the EC50 in test [1] was over 10000 nM; in test [2] it was over 5000 nM; in test [3], 202 nM; in test [4], over 10000 nM.

Regarding `COc1ccc(-c2ccc3c(n2)Oc2ccccc2[C@H]3C(C)(C)C(=O)Nc2nncs2)cc1`, the EC50 in test [1] was over 10000 nM; in test [2], over 5000 nM; in [3] it was 4360 nM; in test [6], 355 nM; in [4], over 10000 nM. This compound yielded a Ki in test [5] of 49.5 nM.

With `CN(C)C(=O)c1ccc(-c2ccc3c(c2)Oc2ccccc2C3C(C)(C)C(=O)Nc2nncs2)nc1` (racemic), the EC50 was 382 nM in test [1], over 5000 nM in test [2], 162 nM in test [3] and 58 nM in test [4]. In addition, affinity in [5] was put at a Ki of 4.1 nM.

As for `CN(C)c1ccc(-c2ccc3c(n2)Oc2ccccc2[C@@H]3C(C)(C)C(=O)Nc2nncs2)cc1`, the concentration for a half-maximal effect (EC50) in test [1] was 926 nM; in [3] it was 242 nM; in [6], 20 nM; in test [4], 13.6 nM. Besides, the Ki in [5] was found to be 3.8 nM.

For `CCc1ccc(-c2ccc3c(n2)Oc2ccccc2[C@H]3C(C)(C)C(=O)Nc2nncs2)cc1`, the EC50 in [1] was determined as 108 nM; in test [2] it was 732 nM; in [3], 27 nM; in test [6], 8.3 nM; in test [4] it was 17.7 nM. The compound further had a Ki in test [5] of 1 nM.

For the compound `CCS(=O)(=O)c1ccc(-c2ccc3c(n2)Oc2ccccc2[C@@H]3C(C)(C)C(=O)Nc2nncs2)cc1`, the EC50 in test [1] was 206 nM; in test [2] it was over 5000 nM; in [3] it was 196 nM; in [6], 22.8 nM; in [4] it was 28.6 nM. In addition, the Ki in test [5] worked out at 4 nM.

In test [5], `CC(C)(C(=O)Nc1nncs1)C1c2ccccc2Oc2ncccc21` (racemic) displayed a Ki of 412 nM.

For `CN(C)C(=O)c1ccc(-c2ccc3c(c2)Oc2ccccc2C3C(C)(C)C(=O)Nc2nncs2)cc1` (racemic), the 50% effective concentration (EC50) in test [1] was over 10000 nM; in test [2] it was over 5000 nM; in test [3], 610 nM; in [6], 74.9 nM; in test [4] it was 77.9 nM. In [5], this compound gave a Ki of 8.6 nM.

Take `CC(C)(C(=O)Nc1nncs1)[C@@H]1c2ccccc2Oc2nc(-c3ccc(O)cc3)ccc21`: the EC50 in test [1] is over 10000 nM; in [3], 201 nM; in [6] it was 108 nM; in [4] it was 90.8 nM. For the same compound, the Ki in test [5] turned out to be 5.7 nM.

Turning to `C[C@@H]1C[C@H]2[C@@H]3CCC4=CC(=O)C=C[C@]4(C)[C@@]3(F)[C@@H](O)C[C@]2(C)[C@@]1(O)C(=O)CO` [DEXAMETHASONE], the 50% effective concentration (EC50) in test [9] turned out to be 5.1 nM; in test [7], 6.9 nM.

Take `CCN(C)C(=O)c1ccc(-c2ccc3c(n2)Oc2ccccc2[C@H]3C(C)(C)C(=O)Nc2nncs2)cc1Cl`: the EC50 in test [1] came to 702 nM; in test [2], 2400 nM; in test [3] it was 721 nM; in test [6], 64.9 nM; in test [4] it was 124 nM. In addition, the inhibitory constant (Ki) in [5] was 15.7 nM.

As for `CN(C)C(=O)c1ccc(-c2ccc3c(n2)Oc2ccccc2[C@H]3C(C)(C)C(=O)Nc2nncs2)cc1`, the EC50 was over 10000 nM in test [1], over 5000 nM in [2], 1740 nM in test [3] and over 10000 nM in test [4].

With `CC(=O)c1ccc(-c2ccc3c(n2)Oc2ccccc2[C@@H]3C(C)(C)C(=O)Nc2nncs2)cc1`, the EC50 in [1] was 75.4 nM; in test [2], 1100 nM; in test [3], 31 nM; in [6], 10.2 nM; in test [4] it was 6.2 nM. Moreover, the Ki in test [5] came to 2.9 nM.

`Cc1ccc(-c2ccc3c(n2)Oc2ccccc2[C@@H]3C(C)(C)C(=O)Nc2nncs2)cc1`: the EC50 is 2210 nM in [1]; over 5000 nM in [2]; 260 nM in test [3]; 26.6 nM in test [6]; 46.8 nM in [4]. Also, in test [5], the Ki worked out at 2.5 nM.

With `CNC(=O)c1ccc(-c2ccc3c(n2)Oc2ccccc2[C@@H]3C(C)(C)C(=O)Nc2nncs2)cc1`, the EC50 in test [1] was over 10000 nM; in [2], over 5000 nM; in test [3] it was 806 nM; in test [6], 216 nM; in [4], 167 nM. Further, the Ki in test [5] worked out at 9.17 nM.

With `Cc1ccccc1-c1ccc2c(n1)Oc1ccccc1[C@@H]2C(C)(C)C(=O)Nc1nncs1`, the EC50 in [1] was over 10000 nM; in [2] it was over 5000 nM; in test [3], 1560 nM; in [6] it was over 5000 nM; in test [4] it was 122 nM. In [5], this compound registered a Ki of 10.5 nM.

Consider `CC(C)(C(=O)Nc1nncs1)[C@H]1c2ccccc2Oc2nc(-c3ccc(C(=O)O)cc3)ccc21`, for which the EC50 is over 10000 nM in [1], over 5000 nM in [3], 1090 nM in test [6] and 544 nM in test [4]. The Ki in [5] came out at 15.4 nM.

On to `COc1ccc(-c2ccc3c(n2)Oc2ccccc2[C@@H]3C(C)(C)C(=O)Nc2nncs2)cc1`, for which the half-maximal effective concentration (EC50) in test [1] is over 10000 nM; in [2], over 5000 nM; in test [3], 105 nM; in [6], 21.3 nM; in [4], 28.3 nM. The compound also registered a Ki in [5] of 1.2 nM.
